{
  "source": "paper PMC9126795",
  "about": "(eBioMedicine, 2022)",
  "assay_type": "in vivo, human",
  "procedure,_shortened": "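Cirrhosis patients (3 per dose level) received a single 4 h IV infusion on Day −7 before the first cycle. Cmax, Tmax, t1/2 and AUC were derived by non-compartmental analysis, with the last concentration extrapolated assuming constant elimination.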",
  "note": "Read-outs that look alike come from different tables or passages of the source.",
  "data": [
    {"substance": "PRI-724", "values": [
      {"measurement": "PRI-724 AUC 0-24h", "setting": "140 mg/m^2/4h, Max", "value": 4660, "unit": "ng·h/mL"},
      {"measurement": "PRI-724 Cmax", "setting": "140 mg/m^2/4h, Max", "value": 1520, "unit": "ng/mL"},
      {"measurement": "PRI-724 Tmax", "setting": "140 mg/m^2/4h, Max", "value": 4, "unit": "h"},
      {"measurement": "PRI-724 AUC 0-24h", "setting": "140 mg/m^2/4h, Mean", "value": 3740, "unit": "ng·h/mL"},
      {"measurement": "PRI-724 Cmax", "setting": "140 mg/m^2/4h, Mean", "value": 1150, "unit": "ng/mL"},
      {"measurement": "PRI-724 AUC 0-24h", "setting": "140 mg/m^2/4h, Median", "value": 3770, "unit": "ng·h/mL"},
      {"measurement": "PRI-724 Cmax", "setting": "140 mg/m^2/4h, Median", "value": 1030, "unit": "ng/mL"},
      {"measurement": "PRI-724 AUC 0-24h", "setting": "140 mg/m^2/4h, Min", "value": 2790, "unit": "ng·h/mL"},
      {"measurement": "PRI-724 Cmax", "setting": "140 mg/m^2/4h, Min", "value": 888, "unit": "ng/mL"},
      {"measurement": "PRI-724 Tmax", "setting": "140 mg/m^2/4h, Min", "value": 1, "unit": "h"},
      {"measurement": "PRI-724 AUC 0-24h", "setting": "280 mg/m^2/4h, Max", "value": 7500, "unit": "ng·h/mL"},
      {"measurement": "PRI-724 Cmax", "setting": "280 mg/m^2/4h, Max", "value": 2590, "unit": "ng/mL"},
      {"measurement": "PRI-724 Tmax", "setting": "280 mg/m^2/4h, Max", "value": 4, "unit": "h"},
      {"measurement": "PRI-724 AUC 0-24h", "setting": "280 mg/m^2/4h, Mean", "value": 5700, "unit": "ng·h/mL"},
      {"measurement": "PRI-724 Cmax", "setting": "280 mg/m^2/4h, Mean", "value": 1710, "unit": "ng/mL"},
      {"measurement": "PRI-724 AUC 0-24h", "setting": "280 mg/m^2/4h, Median", "value": 5960, "unit": "ng·h/mL"},
      {"measurement": "PRI-724 Cmax", "setting": "280 mg/m^2/4h, Median", "value": 1780, "unit": "ng/mL"},
      {"measurement": "PRI-724 AUC 0-24h", "setting": "280 mg/m^2/4h, Min", "value": 2650, "unit": "ng·h/mL"},
      {"measurement": "PRI-724 Cmax", "setting": "280 mg/m^2/4h, Min", "value": 757, "unit": "ng/mL"},
      {"measurement": "PRI-724 Tmax", "setting": "280 mg/m^2/4h, Min", "value": 1, "unit": "h"},
      {"measurement": "PRI-724 AUC 0-24h", "setting": "380 mg/m^2/4h, Max", "value": 16000, "unit": "ng·h/mL"},
      {"measurement": "PRI-724 Cmax", "setting": "380 mg/m^2/4h, Max", "value": 4730, "unit": "ng/mL"},
      {"measurement": "PRI-724 Tmax", "setting": "380 mg/m^2/4h, Max", "value": 4, "unit": "h"},
      {"measurement": "PRI-724 AUC 0-24h", "setting": "380 mg/m^2/4h, Mean", "value": 11800, "unit": "ng·h/mL"},
      {"measurement": "PRI-724 Cmax", "setting": "380 mg/m^2/4h, Mean", "value": 3530, "unit": "ng/mL"},
      {"measurement": "PRI-724 AUC 0-24h", "setting": "380 mg/m^2/4h, Median", "value": 11900, "unit": "ng·h/mL"},
      {"measurement": "PRI-724 Cmax", "setting": "380 mg/m^2/4h, Median", "value": 3540, "unit": "ng/mL"},
      {"measurement": "PRI-724 AUC 0-24h", "setting": "380 mg/m^2/4h, Min", "value": 7940, "unit": "ng·h/mL"},
      {"measurement": "PRI-724 Cmax", "setting": "380 mg/m^2/4h, Min", "value": 2590, "unit": "ng/mL"},
      {"measurement": "PRI-724 Tmax", "setting": "380 mg/m^2/4h, Min", "value": 1, "unit": "h"}
    ]}
  ]
}
